ChEMBL document CHEMBL1143174, “Pharmacomodulation on the 3-acetylursolic acid skeleton: Design, synthesis, and biological evaluation of novel N-{3-[4-(3-aminopropyl)piperazinyl]propyl}-3-O-acetylursolamide derivatives as antimalarial agents” (Bioorg Med Chem, 2008)

Columns and labels:
[1] = test system: Plasmodium falciparum; test: Antimalarial activity against chloroquine-resistant Plasmodium falciparum FcB1 after 24 hrs; assay type: functional, organism-based; conditions: FcB1, 24 h
Method in brief: (§1)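 Asynchronous P. falciparum cultures in human erythrocytes (1% parasitemia, 1% final hematocrit) exposed to serially diluted compounds (DMSO stock, final DMSO ≤0.1%) for 24 h at 37 °C, then 0.5 µCi [3H]hypoxanthine per well added for a further 24 h. Growth inhibition from incorporated radioactivity versus drug-free control on the same plate; IC50 from concentration-response curve, means ± standard deviations of several independent experiments.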

[2] = test system: MRC5; test: Cytotoxicity against human MRC5 cells; assay type: cell-based
[3] = Selectivity index, IC50 for MRC5 cells to IC50 for chloroquine-resistant Plasmodium falciparum FcB1; assay type: functional
Method in brief: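 Ratio of IC50 on MRC-5 human diploid embryonic lung cells to IC50 on FcB1 parasites, the latter from the 24 h drug plus 24 h [3H]hypoxanthine incorporation assay.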

[4] = Resistance index, IC50 for chloroquine-resistant Plasmodium falciparum FcB1 to chloroquine-sensitive Plasmodium falciparum Thai; assay type: functional
Method in brief: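 Ratio of IC50 values between the sensitive Thai and resistant FcB1 strains, each from the [3H]hypoxanthine incorporation assay (24 h drug exposure then 24 h label, asynchronous cultures, 1% parasitemia, 1% hematocrit).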

[5] = test system: Plasmodium falciparum; test: Antimalarial activity against chloroquine-sensitive Plasmodium falciparum Thai after 24 hrs; assay type: functional, organism-based; method in brief: as §1
[6] = target: T1, Histidine-rich protein PFHRP-II (Plasmodium falciparum) (UniProt P05227); test: Inhibition of beta-hematin formation at 1 to 20 mM; assay type: functional
T1 sequence (whole entry): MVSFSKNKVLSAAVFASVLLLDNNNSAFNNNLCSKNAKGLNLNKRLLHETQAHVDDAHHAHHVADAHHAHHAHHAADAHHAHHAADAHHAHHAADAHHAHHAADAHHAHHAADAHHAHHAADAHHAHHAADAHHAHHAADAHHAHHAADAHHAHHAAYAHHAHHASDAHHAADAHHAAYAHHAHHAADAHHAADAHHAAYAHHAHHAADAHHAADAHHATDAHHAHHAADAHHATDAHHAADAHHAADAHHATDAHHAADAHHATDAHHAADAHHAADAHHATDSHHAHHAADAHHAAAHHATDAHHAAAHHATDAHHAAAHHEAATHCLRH

[7] = target: T2, Histidine-rich protein PFHRP-II (Plasmodium falciparum, UniProt P05227); test: Inhibition of beta-hematin formation; assay type: functional
T2 sequence (P05227 whole entry): T1 sequence (whole entry)

[8] = target: T1, Histidine-rich protein PFHRP-II (Plasmodium falciparum); test: Relative chloroquine IC50 for beta-hematin formation; assay type: functional
[9] = target: T1, Histidine-rich protein PFHRP-II (Plasmodium falciparum); test: Inhibition of beta-hematin formation at 8.4; assay type: functional; conditions: concentration not given here
[10] = target: T1, Histidine-rich protein PFHRP-II (Plasmodium falciparum); test: Inhibition of beta-hematin formation at 4.2 mM; assay type: functional
[11] = target: T1, Histidine-rich protein PFHRP-II (Plasmodium falciparum); test: Inhibition of beta-hematin formation at 5 mM; assay type: functional
[12] = target: T1, Histidine-rich protein PFHRP-II (Plasmodium falciparum); test: Inhibition of beta-hematin formation at 10 mM; assay type: functional
[13] = target: T1, Histidine-rich protein PFHRP-II (Plasmodium falciparum); test: Inhibition of beta-hematin formation at 11.4 mM; assay type: functional
[14] = target: T1, Histidine-rich protein PFHRP-II (Plasmodium falciparum); test: Inhibition of beta-hematin formation at 5.7 mM; assay type: functional

SMILES	IC50 [1] [µM]	IC50 [2] [µM]	Selectivity index [3]	Ratio [4]	IC50 [5] [µM]	other results
CC(=O)O[C@H]1CC[C@]2(C)[C@H]3CC=C4[C@@H]5[C@@H](C)[C@H](C)CC[C@]5(C(=O)NCCCN5CCN(CCCN(CC(C)C)CC(C)C)CC5)CC[C@@]4(C)[C@]3(C)CC[C@H]2C1(C)C	18.8	–	–	–	–	–
CC(=O)O[C@H]1CC[C@]2(C)[C@H]3CC=C4[C@@H]5[C@@H](C)[C@H](C)CC[C@]5(C(=O)NCCCN5CCN(CCCNCc6ccc(O)cc6)CC5)CC[C@@]4(C)[C@]3(C)CC[C@H]2C1(C)C	0.08	2.1	27	0.43	0.18	–
CCCCCCCN(CCCCCCC)CCCN1CCN(CCCNC(=O)[C@]23CC[C@@H](C)[C@H](C)[C@H]2C2=CC[C@@H]4[C@@]5(C)CC[C@H](OC(C)=O)C(C)(C)[C@@H]5CC[C@@]4(C)[C@]2(C)CC3)CC1	41.8	–	–	–	–	–
CC(=O)O[C@H]1CC[C@]2(C)[C@H]3CC=C4[C@@H]5[C@@H](C)[C@H](C)CC[C@]5(C(=O)O)CC[C@@]4(C)[C@]3(C)CC[C@H]2C1(C)C [O-ACETYLURSOLIC ACID]	24.9	–	–	–	–	inhibition [6]: 0%
COc1ccc(CN(CCCN2CCN(CCCNC(=O)[C@]34CC[C@@H](C)[C@H](C)[C@H]3C3=CC[C@@H]5[C@@]6(C)CC[C@H](OC(C)=O)C(C)(C)[C@@H]6CC[C@@]5(C)[C@]3(C)CC4)CC2)Cc2ccc(OC)cc2)cc1	6.5	–	–	–	–	–
CC(=O)O[C@H]1CC[C@]2(C)[C@H]3CC=C4[C@@H]5[C@@H](C)[C@H](C)CC[C@]5(C(=O)NCCCN5CCN(CCCN(Cc6ccc(O)cc6)Cc6ccc(O)cc6)CC5)CC[C@@]4(C)[C@]3(C)CC[C@H]2C1(C)C	0.16	1.57	9.7	0.46	0.35	IC50 [7]: 5250 µM; Ratio IC50 [8]: 0.89; inhibition [9]: 82.2%; inhibition [10]: 39.6%
CC(=O)O[C@H]1CC[C@]2(C)[C@H]3CC=C4[C@@H]5[C@@H](C)[C@H](C)CC[C@]5(C(=O)NCCCN5CCN(CCCN(Cc6ccccc6)Cc6ccccc6)CC5)CC[C@@]4(C)[C@]3(C)CC[C@H]2C1(C)C	21.1	–	–	–	–	–
CC(=O)O[C@H]1CC[C@]2(C)[C@H]3CC=C4[C@@H]5[C@@H](C)[C@H](C)CC[C@]5(C(=O)NCCCN5CCN(CCCN(CCCc6ccccc6)CCCc6ccccc6)CC5)CC[C@@]4(C)[C@]3(C)CC[C@H]2C1(C)C	8.06	–	–	–	–	–
CC(=O)O[C@H]1CC[C@]2(C)[C@H]3CC=C4[C@@H]5[C@@H](C)[C@H](C)CC[C@]5(C(=O)NCCCN5CCN(CCCN(Cc6ccc(Cl)cc6)Cc6ccc(Cl)cc6)CC5)CC[C@@]4(C)[C@]3(C)CC[C@H]2C1(C)C	46	–	–	–	–	–
CCCN(CCC)CCCN1CCN(CCCNC(=O)[C@]23CC[C@@H](C)[C@H](C)[C@H]2C2=CC[C@@H]4[C@@]5(C)CC[C@H](OC(C)=O)C(C)(C)[C@@H]5CC[C@@]4(C)[C@]2(C)CC3)CC1	0.8	1.96	2.5	0.79	1	–
CCCCN(CCCC)CCCN1CCN(CCCNC(=O)[C@]23CC[C@@H](C)[C@H](C)[C@H]2C2=CC[C@@H]4[C@@]5(C)CC[C@H](OC(C)=O)C(C)(C)[C@@H]5CC[C@@]4(C)[C@]2(C)CC3)CC1	1	–	–	–	–	–
CCN(CC)CCCC(C)Nc1ccnc2cc(Cl)ccc12 (stereo unspecified)	–	–	–	–	–	inhibition [11]: 36.9%; inhibition [12]: 97.4%
C[C@H]1[C@H](C)CC[C@]2(C(=O)O)CC[C@]3(C)C(=CC[C@@H]4[C@@]5(C)CC[C@H](O)C(C)(C)[C@@H]5CC[C@]43C)[C@H]12 [URSOLIC ACID]	52.9	–	–	–	–	IC50 [7]: > 20000 µM; inhibition [11]: 17.9%; Ratio IC50 [8]: > 3.4
CC(=O)O[C@H]1CC[C@]2(C)[C@H]3CC=C4[C@@H]5[C@@H](C)[C@H](C)CC[C@]5(C(=O)NCCCN5CCN(CCCN)CC5)CC[C@@]4(C)[C@]3(C)CC[C@H]2C1(C)C	0.17	1.61	9.6	0.37	0.46	IC50 [7]: > 20000 µM; inhibition [11]: 12.9%; Ratio IC50 [8]: > 3.4; inhibition [12]: 24.6%
CC(=O)O[C@H]1CC[C@]2(C)[C@H]3CC=C4[C@@H]5[C@@H](C)[C@H](C)CC[C@]5(C(=O)NCCCN5CCN(CCCNCc6ccc([N+](=O)[O-])cc6)CC5)CC[C@@]4(C)[C@]3(C)CC[C@H]2C1(C)C	1.04	5.39	5.2	1.06	0.98	–
CC(=O)O[C@H]1CC[C@]2(C)[C@H]3CC=C4[C@@H]5[C@@H](C)[C@H](C)CC[C@]5(C(=O)NCCCN5CCN(CCCN(CC6CCCCC6)CC6CCCCC6)CC5)CC[C@@]4(C)[C@]3(C)CC[C@H]2C1(C)C	> 100	–	–	–	–	–
CC(=O)O[C@H]1CC[C@]2(C)[C@H]3CC=C4[C@@H]5[C@@H](C)[C@H](C)CC[C@]5(C(=O)NCCCN5CCN(CCCN(Cc6ccc([N+](=O)[O-])cc6)Cc6ccc([N+](=O)[O-])cc6)CC5)CC[C@@]4(C)[C@]3(C)CC[C@H]2C1(C)C	3.57	18.3	5.1	1.17	3.05	IC50 [7]: > 20000 µM; inhibition [13]: 18.6%; Ratio IC50 [8]: > 3.4; inhibition [14]: 3.6%
CC(=O)O[C@H]1CC[C@]2(C)[C@H]3CC=C4[C@@H]5[C@@H](C)[C@H](C)CC[C@]5(C(=O)NCCCN5CCN(CCCN(CC6CC6)CC6CC6)CC5)CC[C@@]4(C)[C@]3(C)CC[C@H]2C1(C)C	0.49	2.53	5.1	0.51	0.95	–
CC(=O)O[C@H]1CC[C@]2(C)[C@H]3CC=C4[C@@H]5[C@@H](C)[C@H](C)CC[C@]5(C(=O)NCCCN5CCN(CCCN(Cc6ccc(F)cc6)Cc6ccc(F)cc6)CC5)CC[C@@]4(C)[C@]3(C)CC[C@H]2C1(C)C	20.3	–	–	–	–	–
CC(=O)O[C@H]1CC[C@]2(C)[C@H]3CC=C4[C@@H]5[C@@H](C)[C@H](C)CC[C@]5(C(=O)NCCCN5CCN(CCCN(Cc6ccc(Br)cc6)Cc6ccc(Br)cc6)CC5)CC[C@@]4(C)[C@]3(C)CC[C@H]2C1(C)C	> 100	–	–	–	–	–
C[C@H]1[C@H](C)CC[C@]2(C(=O)NCCCN3CCN(CCCN)CC3)CC[C@]3(C)C(=CC[C@@H]4[C@@]5(C)CC[C@H](O)C(C)(C)[C@@H]5CC[C@]43C)[C@H]12	0.32	–	–	–	–	–
